m5-HT2A agonist: mouse Htr2a agonists via beta-arrestin recruitment, primary screen, cell-based, luminescence. actives 0.66% (n = 360,000). activation, % at 7.6 µM. CHO-K1 mHTR2A beta-arrestin complementation; percent of 30 µM serotonin response;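 active = activation above a run cutoff, the mean activation of all tested compounds plus 3 SD, cut at about 14% in these data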;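 note: 0% = plate median of compound wells and 100% = 30 µM serotonin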
EBI2 block: EBI2 receptor antagonists, beta-arrestin recruitment, primary screen, cell-based, luminescence, 7a,25-OHC stimulation, uHTS | inhibition, % at 5 µM | 7a,25-OHC stimulated | G-protein coupled receptor 183 (Homo sapiens), P32249 | actives 0.81% (n = 360,000); in the data active = inhibition above about 38%;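 note: enzyme fragment complementation signal reports receptor beta-arrestin coupling in cells; 0% = agonist plus DMSO wells and 100% = wells without agonist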
MC4R ag barr: MC4R agonists recruiting beta-arrestin, primary screen, cell-based, luminescence, agonist arm of biased-ligand search | U2OS MC4R beta-arrestin complementation; percent of melanotan II response, DMSO zero | activation, % at 8.9 µM | Melanocortin receptor 4 (Homo sapiens), P32245 | actives 0.98% (n = 360,000);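 active = activation above a per-plate cutoff, the mean activation of sample wells on that plate plus 3 SD, cut at about 8% in these data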
Target sequence (P32245 whole entry, looked up): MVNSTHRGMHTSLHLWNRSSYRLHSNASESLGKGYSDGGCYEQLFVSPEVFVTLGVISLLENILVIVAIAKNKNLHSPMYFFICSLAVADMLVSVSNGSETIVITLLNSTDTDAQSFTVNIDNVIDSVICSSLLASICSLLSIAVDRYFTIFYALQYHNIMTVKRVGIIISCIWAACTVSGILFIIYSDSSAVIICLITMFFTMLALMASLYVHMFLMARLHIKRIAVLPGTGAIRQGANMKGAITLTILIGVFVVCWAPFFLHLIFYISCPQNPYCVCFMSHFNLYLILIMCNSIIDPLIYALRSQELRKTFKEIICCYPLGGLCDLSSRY
MC4R antag cAMP: MC4R antagonists of cAMP signaling, primary screen, cell-based, TR-FRET, antagonist arm of biased-ligand search. Melanocortin receptor 4 (Homo sapiens), P32245. MC4R-expressing cells, MTII-stimulated cAMP, LANCE TR-FRET. inhibition, % at 6.5 µM. actives 0.48% (n = 360,000). AID 540295, 2011;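 active = inhibition above its plate's cutoff, the mean of tested wells on that plate plus 3 SD, cut at about 29% in these data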;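 note: 0% = Melanotan II alone and 100% = Melanotan II plus saturating MCL0020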
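Assay system: U2OS cells stably expressing human melanocortin 4 receptor (MC4R) / Dosing: 6.5 µM / Timing: compound 30 min, challenge 1 h, detection 1 h / Measured by: Eu-cAMP/anti-cAMP TR-FRET, emission 671 nm / Replicates: singlicate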
cAMP nonselect: nonselective cAMP signaling inhibitors, parental cells, counter-screen for MC4R biased antagonist project, cell-based, TR-FRET, U2OS, forskolin, triplicate; inhibition, % at 6.5 µM; LANCE TR-FRET; AID 602193, 2012; shares compounds with MC4R antag cAMP; actives 26% (n = 1,600);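 active = mean inhibition over triplicates above the low-control well mean plus 3 SD, set per campaign, cut at about 13% in these data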;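 note: signal is single emission at 671 nm which falls as cellular cAMP rises; 0% = forskolin-stimulated wells and 100% = buffer without forskolin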
MC4R antag conf: MC4R cAMP antagonists, retest, confirmation, cell-based, TR-FRET. shares compounds with MC4R antag cAMP. MC4R-expressing cells, MTII-stimulated cAMP. inhibition, % at 6.5 µM. actives 27% (n = 1,600). AID 602195, 2012; in the data active = inhibition above about 29%;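 note: 0% = agonist stimulated wells alone and 100% = agonist stimulated wells plus saturating reference antagonist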
* marks the source's active call; other numbers are inactive results. Only some compounds are listed: those with a hit (about 2.8% of all), similar ones and a draw of the others.

CC1=C(O)C(=O)C=C2C1=CC=C1C2(C)CCC2(C)C3CC(C)(C(=O)O)CCC3(C)CCC12C (stereo unspecified) was read as m5-HT2A agonist -6.7, EBI2 block -32.6, MC4R ag barr -2.2, MC4R antag cAMP 32.4*, cAMP nonselect -5.3 and MC4R antag conf 17.4.
For N#Cc1ccc(NC(=S)N2Cc3ccccc3-n3nncc3C2)cc1 the results were m5-HT2A agonist -1.9, EBI2 block -1.0, MC4R ag barr -2.2 and MC4R antag cAMP 7.3.
For COc1ccc2oc3c(c2c1)NC(=O)CN=C3c1ccccc1 the results were m5-HT2A agonist 2.0, EBI2 block 0.3, MC4R ag barr 1.5, MC4R antag cAMP 31.4*, cAMP nonselect 3.7 and MC4R antag conf -7.9.
For CC(C)c1onc(C(=O)N2CCC3(CC2)OCCO3)c1[N+](=O)[O-] the results were m5-HT2A agonist 2.6, EBI2 block -5.8, MC4R ag barr -2.7 and MC4R antag cAMP -0.3.
For Cc1ccc(N2C(=O)NC(=O)/C(=C/c3ccoc3)C2=O)cc1 the results were m5-HT2A agonist -1.1, EBI2 block -14.6, MC4R ag barr -2.4, MC4R antag cAMP 32.8*, cAMP nonselect 2.7 and MC4R antag conf -1.9.
Screening COc1ccc(CN2Cc3cnnn3-c3ccccc3C2C#N)cc1 (stereo unspecified) returned m5-HT2A agonist -3.0, EBI2 block -35.3, MC4R ag barr 0.2, MC4R antag cAMP 32.3*, cAMP nonselect 5.2 and MC4R antag conf 26.6.
For C=CCn1c(O)c(C(CC)=Nc2cccc(C(=O)O)c2)c(=O)[nH]c1=O the results were m5-HT2A agonist 1.1, EBI2 block -11.5, MC4R ag barr 1.9, MC4R antag cAMP 30.8*, cAMP nonselect 1.1 and MC4R antag conf 6.1.
Screening C=C1C(=O)OC2CC3(C)OC3C3OC3C3=CC(OC3=O)C12 (stereo unspecified) returned m5-HT2A agonist -3.8, EBI2 block -1.6, MC4R ag barr -1.6, MC4R antag cAMP 42.8*, cAMP nonselect 19.2* and MC4R antag conf 32.5*.
`ClCCN(CCCl)c1ccc(-n2cnc3c(Cl)ncnc32)cc1` gave m5-HT2A agonist 2.0, EBI2 block 15.6, MC4R ag barr -3.5 and MC4R antag cAMP 27.4.
`Cc1ccc(N2C(=O)NC(=O)/C(=C/c3cnn(-c4ccc(C)cc4)c3)C2=O)cc1` gave m5-HT2A agonist -0.3, EBI2 block 42.8, MC4R ag barr 1.9 and MC4R antag cAMP 4.5.
Cc1cc(C=C2C(=O)N(C)C(=S)N(C)C2=O)c(C)n1-c1cccnc1 was read as m5-HT2A agonist 10.5, EBI2 block 7.4, MC4R ag barr -2.1 and MC4R antag cAMP 12.5.
For COc1ccc(CN2Cc3cnnn3-c3ccccc3C2c2ccccc2)cc1 (stereo unspecified) the results were m5-HT2A agonist 1.2, EBI2 block 11.6, MC4R ag barr -1.5 and MC4R antag cAMP 1.5.
`Cc1ccc(N2C(=O)NC(=O)/C(=C/C=C/c3ccco3)C2=O)cc1` gave m5-HT2A agonist -2.3, EBI2 block 45.1*, MC4R ag barr 0.3 and MC4R antag cAMP -0.6.
Screening O=C1NC(=O)C(=Cc2ccc(SC3CCCCC3)o2)C(=O)N1 returned m5-HT2A agonist 5.6, EBI2 block -14.1, MC4R ag barr -0.5, MC4R antag cAMP 37.7*, cAMP nonselect 11.4 and MC4R antag conf 26.4.
Screening CCOC(=O)c1c(-n2c(C)cc(C=C3C(=O)NC(=O)NC3=O)c2C)sc2c1CCCC2 returned m5-HT2A agonist -4.8, EBI2 block 13.2, MC4R ag barr 0.9, MC4R antag cAMP 30.0*, cAMP nonselect 2.0 and MC4R antag conf -10.2.
`COc1cccc(C(=O)C2CCCN(Cc3cccc4c3OCO4)C2)c1` (stereo unspecified) gave m5-HT2A agonist -3.8, EBI2 block 21.3, MC4R ag barr -1.8, MC4R antag cAMP 29.1*, cAMP nonselect 4.0 and MC4R antag conf 11.2.
CCOc1cc2[nH]c(=S)n(CCCC(=O)N3CCC4(CC3)OCCO4)c(=O)c2cc1OCC was read as m5-HT2A agonist -0.2, EBI2 block 0.5, MC4R ag barr -2.3, MC4R antag cAMP 29.0*, cAMP nonselect 1.7 and MC4R antag conf 8.1.
`CCOC(=O)C(O)(c1ccc(NC(=O)NC)cc1)C(F)(F)F` (stereo unspecified) gave m5-HT2A agonist -2.1, EBI2 block -9.9, MC4R ag barr -0.9 and MC4R antag cAMP 12.5.
Screening COCCNC(=O)N1[C@H]2CC[C@@H]1C(C(=O)OC)=C(c1ccc(OC(F)(F)F)cc1)C2 returned m5-HT2A agonist -4.2, EBI2 block 2.5, MC4R ag barr -0.2 and MC4R antag cAMP 6.1.
CC(Cc1ccccc1)N1Cc2ccccc2C1 (stereo unspecified) was read as m5-HT2A agonist -8.1, EBI2 block 0.1, MC4R ag barr 1.2 and MC4R antag cAMP 26.7.
C=C1C(=O)OC2CC3(C)OC3CCC(C)=CC(OC(C)=O)C12 (stereo unspecified) was read as m5-HT2A agonist -3.7, EBI2 block 17.1, MC4R ag barr -0.9 and MC4R antag cAMP 1.3.
Screening CC/C(=N\Nc1ccccc1)c1c(O)n(-c2ccc(OC)cc2)c(=O)[nH]c1=O returned m5-HT2A agonist -5.0, EBI2 block -0.2, MC4R ag barr 3.5, MC4R antag cAMP 33.0*, cAMP nonselect -0.5 and MC4R antag conf -6.1.
For COc1cccc(C(=O)C2CCCN(Cc3ccc4nonc4c3)C2)c1 (stereo unspecified) the results were m5-HT2A agonist -4.0, EBI2 block -2.3, MC4R ag barr 1.0 and MC4R antag cAMP -6.0.
`Cc1cc(C)cc(N2C(=O)NC(=O)/C(=C\C=C\c3ccco3)C2=O)c1` gave m5-HT2A agonist 3.6, EBI2 block 2.6, MC4R ag barr -0.1 and MC4R antag cAMP 1.2.
For COc1ccc(CN2CCCC(C(=O)c3cccc(Cl)c3)C2)cc1 (stereo unspecified) the results were m5-HT2A agonist -4.4, EBI2 block 0.3, MC4R ag barr 9.0* and MC4R antag cAMP 4.2.
CC(C)NC(C)Cc1ccc(I)cc1 (stereo unspecified) was read as m5-HT2A agonist -4.2, EBI2 block -3.1, MC4R ag barr 0.6 and MC4R antag cAMP -0.5.
O=[N+]([O-])c1cccnc1N1CCCNCC1 was read as m5-HT2A agonist 32.4*, EBI2 block 1.1, MC4R ag barr -1.9 and MC4R antag cAMP 20.9.

Screening data as filed in PubChem BioAssay.
